Experimental data collected from several papers.
Each line is one published result; the experiments were not run side by side.
Target: Serine/threonine-protein kinase Chk1 (CHEK1, Homo sapiens, UniProt O14757)
Action: inhibitor

| SMILES | read-out | method | cell line | concentration | inhibition |
| --- | --- | --- | --- | --- | --- |
| Cc1ccc(Nc2nccc(N(C)c3ccc4c(C)n(C)nc4c3)n2)cc1S(N)(=O)=O | enzyme activity |  |  | 0.3 µM | 2% |
| CCN1CCN(Cc2ccc(NC(=O)c3ccc(C)c(/C=C/c4cnc5[nH]ccc5c4OC)c3)cc2C(F)(F)F)CC1 | target engagement in cells | chemoproteomics | A-375 | 50 nM | -118% |
| COc1cccc2c(NCc3ccccc3)nc(-n3c(N)nc4ccccc43)nc12 | target engagement in cells | chemoproteomics |  | 20 mM | -4.2% |
| CCCS(=O)(=O)Nc1ccc(F)c(C(=O)c2c[nH]c3ncc(-c4ccc(Cl)cc4)cc23)c1F | enzyme activity |  |  | 1 µM | < 10% |
| CCN1CCN(Cc2ccc(NC(=O)c3ccc(C)c(Oc4ccnc5[nH]ccc45)c3)cc2C(F)(F)F)CC1 | target engagement in cells | chemoproteomics | A-375 | 0.5 µM | -141% |
| CCCCNc1ncc2c(-c3ccc(F)cc3)nn(C[C@H]3CC[C@H](N)CC3)c2n1 | target engagement in cells | chemoproteomics |  | 20 mM | -8.8% |
| C=CC(=O)Nc1cc(Nc2nccc(Nc3cc(Cl)c(F)cc3C(C)(C)O)n2)c(OC)cc1N1CC[C@@H](N(C)C)C1 | enzyme activity |  |  | 1 µM | 9% |
| CNC(=O)c1cc(Oc2ccc(NC(=O)Nc3ccc(Cl)c(C(F)(F)F)c3)cc2)ccn1 | enzyme activity |  |  | 0.3 µM | -5% |
| CN(C)C1CCN(CC#Cc2nn(C3CCCC3)c3nc(NCc4ccccc4)ncc23)C1 (centres unmarked) | enzyme activity | FRET |  | 1 µM | -5% |
| CS(=O)(=O)Nc1cccc(-c2csc(NC(=O)CSc3nc4nccnc4c(=O)n3CCc3ccccc3)n2)c1 | enzyme activity |  |  | 10 µM | -3% |
| CNCc1ccc(-c2cc(-c3nc(-c4ccc(S(=O)(=O)C(C)C)cc4)cnc3N)on2)cc1 | enzyme activity |  |  | 2 µM | 52% |
| Cc1ncc([N+](=O)[O-])n1C(=NO)c1ccccc1C(F)(F)F | enzyme activity |  |  | 10 µM | 19.2% |
| COc1cc2ncnc(Nc3ccc(Oc4ccccc4)c(C)c3C)c2cc1OC | enzyme activity |  |  | 1 µM | 1% |
| CNc1cccc2cc(C(=O)Nc3ccc(C(=O)O)cc3)c(=O)[nH]c12 | enzyme activity |  |  | 10 µM | -1.6% |
